Results published in ChEMBL document CHEMBL5154784, “Design, Synthesis, Biological Evaluation, and Computational Studies of Novel Ureidopropanamides as Formyl Peptide Receptor 2 (FPR2) Agonists to Target the Resolution of Inflammation in Central Nervous System Disorders” (J Med Chem, 2022).

Assays:
[1] = Cmax in CD-1 mouse at 10 mg/kg, ip measured after 30 mins by UPLC analysis; assay type: ADME, organism-based; design: time 30 min, dose 10 mg/kg, route ip; conditions: in vivo, 0.5 h
Outline: (§1)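 Male CD-1 mice (25–30 g) dosed i.v. 1 mg/kg or i.p. 10 mg/kg in 5% DMSO/10% solutol HS 15/85% sterile water, n = 3 per time point. Cardiac-puncture blood under isoflurane: i.v. 0.083–8 h, i.p. 0.25–24 h. K2EDTA plasma, protein precipitation with acetonitrile (rolipram internal standard), UPLC on C18 column.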

[2] = Neurotoxicity against Sprague-Dawley rat primary microglial cells assessed as reduction in cell viability by measuring LDH release at 0.1 uM incubated for 24 hrs by LDH assay; assay type: toxicity, cell-based; conditions: microglia
Outline: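 Sprague–Dawley rat neonatal cortical microglia (>95% Iba-1+), switched to 1% FBS medium 1 h before treatment. Compound 0.1 μM for 1 h, then LPS 100 ng/mL for 24 h; WRW4 10 μM given 30 min before in some sets, 0.1% vehicle. Supernatant LDH read at 540 nm, % of vehicle controls, mean ± SEM.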

[3] = Drug concentration in CD-1 mouse brain at 10 mg/kg, ip measured after 8 hrs by UPLC analysis; assay type: ADME, organism-based; conditions: read-out: Ct
Outline: (§2)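 Male CD-1 mice (25–30 g) given 10 mg/kg i.p. in 5% DMSO/10% solutol HS 15/85% water, n = 3 per time point. Brains taken after decapitation under anesthesia, homogenized in four volumes 0.1 N HEPES. Plasma drawn by cardiac puncture. Acetonitrile precipitation with rolipram internal standard, UPLC quantification. Brain-to-plasma ratio taken from paired brain and plasma levels.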

[4] = AUC (infinity) in CD-1 mouse at 10 mg/kg, ip measured after 30 mins by UPLC analysis; assay type: ADME, organism-based; design: time 30 min, dose 10 mg/kg, route ip; conditions: in vivo, 0.5 h; outline: as §1
[5] = Cytotoxicity against mouse N9 cells assessed as reduction in cell viability by measuring LDH release at 0.5 to 5 uM incubated for 24 hrs by LDH assay; assay type: toxicity, cell-based; conditions: n9, 24 h, dose 0.5-5 µM
Outline: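 N9 cells (2 × 10^4/well) given compound at 0.5 or 5 μM, alone or with LPS (E. coli O111:B4, 100 ng/mL) added 30 min later, for 24 h at 37 °C. Released LDH measured in supernatant (30 min, room temperature, 490/630 nm). Expressed as % of untreated cells, mean ± SEM, at least three experiments in triplicate.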

[6] = Cmax in CD-1 mouse at 1 mg/kg, iv measured after 5 mins by UPLC analysis; assay type: ADME, organism-based; design: time 5 min, dose 1 mg/kg, route iv; conditions: in vivo; outline: as §1
[7] = Drug concentration in CD-1 mouse brain at 10 mg/kg, ip measured after 2 hrs by UPLC analysis; assay type: ADME, organism-based; conditions: read-out: Ct; outline: as §2
[8] = Tlast in CD-1 mouse at 10 mg/kg, ip by UPLC analysis; assay type: ADME, organism-based; conditions: in vivo; outline: as §1
[9] = Clast in CD-1 mouse at 1 mg/kg, iv measured upto 4 hrs by UPLC analysis; assay type: ADME, organism-based; conditions: in vivo, read-out: Clast; outline: as §1
[10] = AUC (infinity) in CD-1 mouse at 1 mg/kg, iv measured upto 4 hrs by UPLC analysis; assay type: ADME, organism-based; design: time < 4 hrs, dose 1 mg/kg, route iv; conditions: in vivo; outline: as §1

Cmax [1]: 192 ng/mL
concentration at 8 h [3]: 15.7 ng/g
AUC [4]: 731 ng·h/mL
Cmax [6]: 1380 ng/mL
concentration at 2 h [7]: 37 ng/g
Tlast [8]: 8 h
concentration at 4 h [9]: 14.1 ng/mL
AUC [10]: 613 ng·h/mL
Structure (SMILES): N#Cc1ccc(C[C@H](NC(=O)Nc2ccc(F)cc2)C(=O)N2CCc3ccc(F)cc32)cc1
Activity [2]: Non-Toxic
Activity [5]: Non-Toxic
